According to ChEMBL document CHEMBL2203109, “3-Phenyl substituted 6,7-dimethoxyisoquinoline derivatives as FtsZ-targeting antibacterial agents” (Bioorg Med Chem, 2012):
In brackets after ≈: the same amount, converted by molar mass. Activity calls are given as the source filed them. The calls are words filed in the database; no cut-off is given here.

Experiments:
Enterococcus faecalis [1] = assay: Antibacterial activity against log-phase vancomycin-resistant Enterococcus faecalis ATCC 51575 assessed as growth inhibition after 24 hrs by broth microdilution method; format: functional; conditions: ATCC 51575, 24 h
Method in brief: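 CLSI broth microdilution in brain–heart infusion broth; log-phase bacteria at 10^5 CFU/mL, two-fold serial dilutions 64 to 0.031 μg/mL; 24 h aerobic incubation at 37 °C; OD600 read-out; MIC taken as lowest concentration inhibiting growth ≥90%.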

Enterococcus faecalis [2] = assay: Antibacterial activity against log-phase vancomycin-sensitive Enterococcus faecalis ATCC 19433 assessed as growth inhibition after 24 hrs by broth microdilution method; format: functional; conditions: ATCC 19433, 24 h
Method in brief: (§1)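 CLSI broth microdilution. Log-phase bacteria at 10^5 CFU/mL with two-fold serial dilutions (64 to 0.031 μg/mL). S. aureus tested in cation-adjusted Mueller-Hinton broth; E. faecalis in brain–heart infusion broth. Aerobic incubation 24 h at 37 °C. OD600 read; MIC is the lowest concentration giving ≥90% growth inhibition.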

Staphylococcus aureus [3] = assay: Antibacterial activity against log-phase methicillin-resistant Staphylococcus aureus ATCC 33591 assessed as growth inhibition after 24 hrs by broth microdilution method; format: functional; conditions: ATCC 33591, 24 h
Method in brief: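 CLSI broth microdilution; 10^5 CFU/mL log-phase bacteria in cation-adjusted Mueller-Hinton broth with 2% NaCl, two-fold serial dilutions from 64 to 0.031 μg/mL; aerobic incubation 24 h at 37 °C; growth read as OD600; MIC = lowest concentration giving ≥90% growth inhibition.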

Staphylococcus aureus [4] = assay: Antibacterial activity against log-phase methicillin-sensitive Staphylococcus aureus 8325-4 assessed as growth inhibition after 24 hrs by broth microdilution method; format: functional; conditions: 8325-4, 24 h; method in brief: as §1
[5] = molecular target: T1, Cell division protein FtsZ (Staphylococcus aureus) (UniProt P0A031); assay: Induction of Staphylococcus aureus FtsZ polymerization at 40 ug/ml measured for 60 mins by microtiter plate-based light scattering assay
T1 sequence (whole entry): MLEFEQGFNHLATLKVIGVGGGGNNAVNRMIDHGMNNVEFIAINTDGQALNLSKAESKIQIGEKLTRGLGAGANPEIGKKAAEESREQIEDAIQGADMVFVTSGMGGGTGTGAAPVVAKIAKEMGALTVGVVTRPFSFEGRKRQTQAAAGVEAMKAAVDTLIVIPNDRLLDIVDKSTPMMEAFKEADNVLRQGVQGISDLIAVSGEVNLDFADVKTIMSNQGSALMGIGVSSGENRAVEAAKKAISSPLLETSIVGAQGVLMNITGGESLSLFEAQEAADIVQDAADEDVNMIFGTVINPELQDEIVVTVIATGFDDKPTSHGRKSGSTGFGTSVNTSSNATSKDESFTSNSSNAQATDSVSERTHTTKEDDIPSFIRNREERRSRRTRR
Method in brief: (§2)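 Turbidity assay. 10 μM SaFtsZ plus compound (0–40 μg/mL) in 50 mM Tris HCl pH 7.4, 50 mM KCl, 2 mM magnesium acetate, 5 mM CaCl2, pre-equilibrated 10 min at room temperature. Started by adding 1 mM GTP or FtsZ; A340 followed for 60 min at 25 °C. For polymer stability, 1 mM GDP added mid-run.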

[6] = molecular target: T1, Cell division protein FtsZ (Staphylococcus aureus); assay: Residual Staphylococcus aureus GTPase activity assessed as inorganic phosphate release upon GTP hydrolysis at 40 ug/ml preincubated for 10 mins before substrate addition measured after 2 hrs by malachite green based colorimetric analysis
HEK293 = assay: Cytotoxicity against human HEK293 cells at 10 uM after 4 days by MTT assay; format: cell-based; conditions: hek293, 96 h
Method in brief: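 MTT assay. HEK293 or MDCK cells kept at 37 °C, 5% CO2 in DMEM, seeded at 1500 cells per well. Continuous 4-day exposure to varying drug concentrations in triplicate wells, with a drug-free control. MTT read at end of day 4; IC50 determined.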

[7] = molecular target: T1, Cell division protein FtsZ (Staphylococcus aureus); assay: Induction of Staphylococcus aureus FtsZ polymerization measured for 60 mins by microtiter plate-based light scattering assay; method in brief: as §2
[8] = molecular target: T1, Cell division protein FtsZ (Staphylococcus aureus); assay: Induction of Staphylococcus aureus FtsZ polymerization at 40 ug/ml measured for 60 mins by microtiter plate-based light scattering assay in presence of GTP

| Structure (SMILES) | MIC90 (Enterococcus faecalis [1]) | MIC90 (Enterococcus faecalis [2]) | MIC90 (Staphylococcus aureus [3]) | MIC90 (Staphylococcus aureus [4]) | Activity [5] | residual activity [6] | Activity (HEK293) | Activity [7] | Activity [8] |
| --- | --- | --- | --- | --- | --- | --- | --- | --- | --- |
| COc1ccc2c(c[n+](C)c3c4cc5c(cc4ccc23)OCO5)c1OC [CHELERYTHRINE] | 32 µg/mL | 32 µg/mL | 4 µg/mL | 4 µg/mL |  |  |  |  |  |
| COc1cc2cc(-c3cccc(-c4ccccc4)c3)[n+](C)c(C)c2c(OC)c1OC.[I-] | 32 µg/mL | 32 µg/mL | 8 µg/mL | 8 µg/mL |  |  |  |  |  |
| COc1cc2cnc(-c3cccc(-c4ccccc4)c3)cc2cc1OC | > 64 µg/mL | > 64 µg/mL | > 64 µg/mL | > 64 µg/mL |  |  |  |  |  |
| CN[C@H](CC(C)C)C(=O)N[C@H]1C(=O)N[C@@H](CC(N)=O)C(=O)N[C@H]2C(=O)N[C@H]3C(=O)N[C@H](C(=O)N[C@H](C(=O)O)c4cc(O)cc(O)c4-c4cc3ccc4O)[C@H](O)c3ccc(c(Cl)c3)Oc3cc2cc(c3O[C@@H]2O[C@H](CO)[C@@H](O)[C@H](O)[C@H]2O[C@H]2C[C@](C)(N)[C@H](O)[C@H](C)O2)Oc2ccc(cc2Cl)[C@H]1O [VANCOMYCIN] | > 64 µg/mL | 1 µg/mL (≈ 0.69 µM) | 2 µg/mL (≈ 1.38 µM) | 1 µg/mL (≈ 0.69 µM) | inactive | 99.7% |  |  |  |
| COc1cc2cc(-c3cccc(C(C)(C)C)c3)nc(CN)c2cc1OC | 32 µg/mL (≈ 91.3 µM) | 32 µg/mL (≈ 91.3 µM) | 8 µg/mL (≈ 22.8 µM) | 4 µg/mL (≈ 11.4 µM) |  |  | Non-toxic |  |  |
| COc1cc2cc(-c3cccc(C(C)(C)C)c3)nc(C)c2cc1OC | > 64 µg/mL | > 64 µg/mL | > 64 µg/mL | > 64 µg/mL | inactive |  |  |  |  |
| COc1cc2cc(-c3cccc(C(C)(C)C)c3)[n+](C)c(C)c2cc1OC.[I-] | 64 µg/mL | 64 µg/mL | 16 µg/mL | 16 µg/mL |  |  |  |  |  |
| COc1cc2cc(-c3cccc(-c4ccccc4)c3)[n+](C)cc2cc1OC.[I-] | > 64 µg/mL | > 64 µg/mL | 64 µg/mL | 16 µg/mL |  |  |  |  |  |
| COc1cc2cc(-c3cccc(C(C)(C)C)c3)nc(CCN=C(N)N)c2cc1OC | 16 µg/mL (≈ 39.4 µM) | 16 µg/mL (≈ 39.4 µM) | 4 µg/mL (≈ 9.84 µM) | 4 µg/mL (≈ 9.84 µM) | Active | 66.5% | Non-toxic | Dose-dependent effect | Active |
| C[n+]1cc2c3c(ccc2c2ccc4cc5c(cc4c21)OCO5)OCO3 [SANGUINARIUM] | 16 µg/mL | 8 µg/mL | 2 µg/mL | 2 µg/mL |  |  |  |  |  |
| COc1cc2cc(-c3cccc(-c4ccccc4)c3)nc(CCN)c2cc1OC | > 64 µg/mL | 16 µg/mL (≈ 41.6 µM) | 4 µg/mL (≈ 10.4 µM) | 4 µg/mL (≈ 10.4 µM) |  |  |  |  |  |
| COc1cc(-c2cc3cc(OC)c(OC)c(OC)c3c(C)n2)cc(-c2ccc(-c3ccccc3)cc2)c1OC | > 64 µg/mL | > 64 µg/mL | > 64 µg/mL | > 64 µg/mL |  |  |  |  |  |
| COc1cc2cc(-c3cccc(-c4ccc(C(C)(C)C)cc4)c3)nc(CN=C(N)N)c2cc1OC | 16 µg/mL (≈ 34.1 µM) | 8 µg/mL (≈ 17.1 µM) | 4 µg/mL (≈ 8.54 µM) | 4 µg/mL (≈ 8.54 µM) |  |  | Non-toxic |  |  |
| COc1cc(-c2cc3cc(OC)c(OC)c(OC)c3c(C)[n+]2C)cc(-c2ccc(-c3ccccc3)cc2)c1OC.[I-] | 4 µg/mL |  |  | 1 µg/mL |  |  |  |  |  |
| COc1ccc2cc3[n+](cc2c1OC)CCc1cc2c(cc1-3)OCO2 [BERBERINE] | > 64 µg/mL | > 64 µg/mL | > 64 µg/mL | > 64 µg/mL | inactive |  |  |  |  |
| COc1cc2cc(-c3cccc(-c4ccccc4)c3)nc(C)c2c(OC)c1OC | > 64 µg/mL | > 64 µg/mL | > 64 µg/mL | > 64 µg/mL |  |  |  |  |  |
